In data set [1] the test system is Escherichia coli. The data set is described as follows: Antibacterial activity against Escherichia coli by broth microdilution method. Format: functional. The procedure, abridged: (§1)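 Broth microdilution. E. coli ATCC 25922 or S. aureus ATCC 25923 grown to mid-exponential phase in TSB at 37 °C, 200 rpm. MIC taken as the lowest concentration with no growth.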
Data set [2] relates to Escherichia coli. The experiment in a line: Drug uptake in Escherichia coli ATCC 25922 assessed as increase in cellular fluorescence at 10 uM after 6 hrs by confocal microscopic analysis. Format: ADME, organism-based. Particulars: in vivo; call rule not given here. The procedure, abridged:
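E. coli ATCC 25922 grown to mid-exponential phase in MHB at 37 °C, pelleted and resuspended in fresh MHB. Exposed to 10 µM fluorescein-labelled peptide or buffer for 10 min, 1 h or 6 h at 37 °C. Cells washed in PBS, fixed in 10% formalin, stained with 1 µM Hoechst, mounted on poly-lysine coverslips. Confocal imaging at equal laser intensity.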

Data set [3] has as its system Escherichia coli. The experiment in a line: Antibacterial activity against Escherichia coli ATCC 25922 assessed as release of beta-galactosidase at 20 µM after 1 hr relative to control.
A further data set relates to Staphylococcus aureus. The experiment in a line: Antibacterial activity against Staphylococcus aureus by broth microdilution method. It counts as functional. Put shortly:
as §1
In general terms: Dilution methods test growth across graded concentrations, often in twofold steps.

The test system of data set [4] is Escherichia coli. The experiment in a line: Antibacterial activity against Escherichia coli ATCC 25922 assessed as release of beta-galactosidase at 5 times MIC after 1 hr relative to control. Format: functional.
A short description of data set [5]: Toxicity in human RBC assessed as hemolysis by measuring hemoglobin release at 1 uM after 1 hr. Format: cell-based. Particulars: erythrocyte. Put shortly: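 Fresh human RBCs from healthy volunteers, washed three times in PBS pH 7.4 and used as an 8% (v/v) suspension. Mixed with two-fold serial peptide dilutions and incubated 1 h at 37 °C. Positive controls were melittin and 1% Triton X-100.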

Data set [6] has as its system Escherichia coli. The data set is described as follows: Antibacterial activity against Escherichia coli ATCC 25922 assessed as release of beta-galactosidase after 1 hr relative to control. Format: functional. Put shortly:
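Cells washed twice in TSB, then exposed to peptide at 1× or 5× MIC for 1 h at 37 °C. Supernatant collected by cold centrifugation and mixed with ONPG. Release expressed versus buffer control.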

Values after ≈ are worked out from the molar mass of the structure shown.

In the case of `CC(C)COC1C[C@@H](C(=O)N2CC(OCCCNC(=N)N)C[C@H]2C(=O)N2CC(OCCCNC(=N)N)C[C@H]2C(=O)N2CC(OCC(C)C)C[C@H]2C(=O)N2CC(OCCCNC(=N)N)C[C@H]2C(=O)N2CC(OCCCNC(=N)N)C[C@H]2C(=O)N2CC(OCC(C)C)C[C@H]2C(=O)N2CC(OCCCNC(=N)N)C[C@H]2C(=O)N2CC(OCCCNC(=N)N)C[C@H]2C(=O)N2C[C@@H](OCC(C)C)CC2C(N)=O)N(C(=O)CNC(=O)c2ccc(-c3c4ccc(=O)cc-4oc4cc(O)ccc34)c(C(=O)O)c2)C1` (stereo not given in full), the MIC in the data set on Escherichia coli [1] and against Staphylococcus aureus was 60 µM (≈ 143 µg/mL) each time. Moreover, the Drug uptake entry with Escherichia coli [2] was “Active”. The “fold change (FC)” value in the data set on Escherichia coli [3] is reported as 3.
In the case of `CC(=O)NCC(=O)N(CCCCC(=O)NCC(=O)N1CC(OCC(C)C)C[C@H]1C(=O)N1CC(OCCCNC(=N)N)C[C@H]1C(=O)N1CC(OCCCNC(=N)N)C[C@H]1C(=O)N1CC(OCC(C)C)C[C@H]1C(=O)N1CC(OCCCNC(=N)N)C[C@H]1C(=O)N1CC(OCCCNC(=N)N)C[C@H]1C(=O)N1CC(OCC(C)C)C[C@H]1C(=O)N1CC(OCCCNC(=N)N)C[C@H]1C(=O)N1CC(OCCCNC(=N)N)C[C@H]1C(=O)N1CC(OCC(C)C)C[C@H]1C(N)=O)CCCCC(=O)NCC(=O)N1CC(OCC(C)C)C[C@H]1C(=O)N1CC(OCCCNC(=N)N)C[C@H]1C(=O)N1CC(OCCCNC(=N)N)C[C@H]1C(=O)N1CC(OCC(C)C)C[C@H]1C(=O)N1CC(OCCCNC(=N)N)C[C@H]1C(=O)N1CC(OCCCNC(=N)N)C[C@H]1C(=O)N1CC(OCC(C)C)C[C@H]1C(=O)N1CC(OCCCNC(=N)N)C[C@H]1C(=O)N1CC(OCCCNC(=N)N)C[C@H]1C(=O)N1CC(OCC(C)C)C[C@H]1C(N)=O` (stereo not given in full), the MIC (commonly the lowest concentration that inhibits growth of the organism) with Escherichia coli [1] was 1 µM (≈ 4.33 µg/mL); in the data set with Staphylococcus aureus, 2 µM (≈ 8.66 µg/mL).
Consider `CC(=O)NCC(=O)N(CCCCC(=O)NCCC(=O)N1CC(OCC(C)C)C[C@H]1C(=O)N1CC(OCCCNC(=N)N)C[C@H]1C(=O)N1CC(OCCCNC(=N)N)C[C@H]1C(=O)N1CC(OCC(C)C)C[C@H]1C(=O)N1CC(OCCCNC(=N)N)C[C@H]1C(=O)N1CC(OCCCNC(=N)N)C[C@H]1C(=O)N1CC(OCC(C)C)C[C@H]1C(=O)N1CC(OCCCNC(=N)N)C[C@H]1C(=O)N1CC(OCCCNC(=N)N)C[C@H]1C(=O)N1CC(OCC(C)C)C[C@H]1C(N)=O)CCCCC(=O)NCCC(=O)N1CC(OCC(C)C)C[C@H]1C(=O)N1CC(OCCCNC(=N)N)C[C@H]1C(=O)N1CC(OCCCNC(=N)N)C[C@H]1C(=O)N1CC(OCC(C)C)C[C@H]1C(=O)N1CC(OCCCNC(=N)N)C[C@H]1C(=O)N1CC(OCCCNC(=N)N)C[C@H]1C(=O)N1CC(OCC(C)C)C[C@H]1C(=O)N1CC(OCCCNC(=N)N)C[C@H]1C(=O)N1CC(OCCCNC(=N)N)C[C@H]1C(=O)N1CC(OCC(C)C)C[C@H]1C(N)=O` (stereo not given in full), for which the MIC against Escherichia coli [1] was found to be 4 µM (≈ 17.4 µg/mL); in the data set on Staphylococcus aureus, 8 µM (≈ 34.9 µg/mL).
For `CC(=O)NCC(=O)N(CCCCC(=O)NCCCC(=O)N1CC(OCC(C)C)C[C@H]1C(=O)N1CC(OCCCNC(=N)N)C[C@H]1C(=O)N1CC(OCCCNC(=N)N)C[C@H]1C(=O)N1CC(OCC(C)C)C[C@H]1C(=O)N1CC(OCCCNC(=N)N)C[C@H]1C(=O)N1CC(OCCCNC(=N)N)C[C@H]1C(=O)N1CC(OCC(C)C)C[C@H]1C(=O)N1CC(OCCCNC(=N)N)C[C@H]1C(=O)N1CC(OCCCNC(=N)N)C[C@H]1C(=O)N1CC(OCC(C)C)C[C@H]1C(N)=O)CCCCC(=O)NCCCC(=O)N1CC(OCC(C)C)C[C@H]1C(=O)N1CC(OCCCNC(=N)N)C[C@H]1C(=O)N1CC(OCCCNC(=N)N)C[C@H]1C(=O)N1CC(OCC(C)C)C[C@H]1C(=O)N1CC(OCCCNC(=N)N)C[C@H]1C(=O)N1CC(OCCCNC(=N)N)C[C@H]1C(=O)N1CC(OCC(C)C)C[C@H]1C(=O)N1CC(OCCCNC(=N)N)C[C@H]1C(=O)N1CC(OCCCNC(=N)N)C[C@H]1C(=O)N1CC(OCC(C)C)C[C@H]1C(N)=O` (stereo not given in full), the MIC in the data set on Escherichia coli [1] was found to be 1 µM (≈ 4.39 µg/mL); in the data set on Staphylococcus aureus it was 4 µM (≈ 17.5 µg/mL).
In the case of `CC(C)COC1C[C@@H](C(=O)N2CC(OCCCNC(=N)N)C[C@H]2C(=O)N2CC(OCCCNC(=N)N)C[C@H]2C(=O)N2CC(OCC(C)C)C[C@H]2C(=O)N2CC(OCCCNC(=N)N)C[C@H]2C(=O)N2CC(OCCCNC(=N)N)C[C@H]2C(=O)N2CC(OCC(C)C)C[C@H]2C(=O)N2CC(OCCCNC(=N)N)C[C@H]2C(=O)N2CC(OCCCNC(=N)N)C[C@H]2C(=O)N2CC(OCC(C)C)C[C@H]2C(=O)N2CC(OCCCNC(=N)N)C[C@H]2C(=O)N2CC(OCCCNC(=N)N)C[C@H]2C(=O)N2CC(OCC(C)C)C[C@H]2C(N)=O)N(C(=O)CNC(=O)c2ccc(-c3c4ccc(=O)cc-4oc4cc(O)ccc34)c(C(=O)O)c2)C1` (stereo not given in full), the “fold change (FC)” value in the data set with Escherichia coli [4] worked out at 3. The results for the MIC with Escherichia coli [1] and in the data set with Staphylococcus aureus were 4 µM (≈ 11.9 µg/mL) and 12 µM (≈ 35.7 µg/mL), respectively.
In the case of `CC[C@H](C)[C@H](NC(=O)CN)C(=O)NCC(=O)N[C@@H](C)C(=O)N[C@H](C(=O)N[C@@H](CC(C)C)C(=O)N[C@@H](CCCCN)C(=O)N[C@H](C(=O)N[C@@H](CC(C)C)C(=O)N[C@H](C(=O)N[C@H](C(=O)NCC(=O)N[C@@H](CC(C)C)C(=O)N1CCC[C@H]1C(=O)N[C@@H](C)C(=O)N[C@@H](CC(C)C)C(=O)N[C@H](C(=O)N[C@@H](CO)C(=O)N[C@@H](Cc1c[nH]c2ccccc12)C(=O)N[C@H](C(=O)N[C@@H](CCCCN)C(=O)N[C@@H](CCCNC(=N)N)C(=O)N[C@@H](CCCCN)C(=O)N[C@@H](CCCNC(=N)N)C(=O)N[C@@H](CCC(N)=O)C(=O)N[C@@H](CCC(N)=O)C(N)=O)[C@@H](C)CC)[C@@H](C)CC)[C@@H](C)O)[C@@H](C)O)C(C)C)C(C)C` [MELITTIN], the Activity entry in data set [5] is on record as “Toxic”. In the data set with Escherichia coli [6], the “fold change (FC)” value is 8.

The record behind these values is ChEMBL document CHEMBL3102835, “Dimeric unnatural polyproline-rich peptides with enhanced antibacterial activity” (Bioorg Med Chem Lett, 2014).
